FLuc stim CS: affects firefly luciferase, flagging false hits in luciferase stimulation screens. ATPlite luciferase biochemical, luminescence, 10 min; 0 = ATP-free wells, 1 = DMSO control. activation factor at 10 µM. 200,000 tested, under 10 active;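 active means luciferase activation factor, scaled between plate controls, of at least 2 with compound at 10 µM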
Target sequence (P08659 whole entry, looked up): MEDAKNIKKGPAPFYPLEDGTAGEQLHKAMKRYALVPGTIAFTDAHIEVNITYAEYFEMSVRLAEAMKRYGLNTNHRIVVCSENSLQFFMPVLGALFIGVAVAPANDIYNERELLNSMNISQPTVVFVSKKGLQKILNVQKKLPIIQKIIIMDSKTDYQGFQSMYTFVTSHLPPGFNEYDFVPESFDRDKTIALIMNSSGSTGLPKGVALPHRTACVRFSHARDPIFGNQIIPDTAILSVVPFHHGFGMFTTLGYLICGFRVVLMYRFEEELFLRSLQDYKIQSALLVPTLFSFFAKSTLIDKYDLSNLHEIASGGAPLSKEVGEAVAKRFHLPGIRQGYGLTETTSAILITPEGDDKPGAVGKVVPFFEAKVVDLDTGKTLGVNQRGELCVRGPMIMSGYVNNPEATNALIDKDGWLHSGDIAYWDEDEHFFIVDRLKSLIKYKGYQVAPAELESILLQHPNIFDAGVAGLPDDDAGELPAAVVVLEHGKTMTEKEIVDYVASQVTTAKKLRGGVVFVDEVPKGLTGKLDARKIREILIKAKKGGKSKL
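Material: Luciferase/luciferin reagent mix | Doses: Test compounds dosed from 2 mM stocks in 100% DMSO | Timing: 10 min incubation after luciferase reagent addition, room temperature | Measured by: Luminescence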
NF-kB expr up: raises NF-kB expression in human neuronal cells | NF-kB reporter expression; stronger effect = higher value | fold change at 12.5 µM | actives 1.6% (n = 190,000) | AID 1239; in the data active means fold change above about 3.3
FLuc inhib CS: counter-screen for luciferase assay inhibitors: firefly luciferase inhibition; P08659; ATPLite firefly luciferase biochemical luminescence, 10 min; inhibition, % at 10 µM; actives 1.5% (n = 200,000); AID 1006;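 active means inhibition above about 50% when tested at 10 µM, limit read from the data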
APP 5'UTR act: APP 5'UTR luciferase reporter activation; SH-SY5Y APP 5'UTR luciferase reporter, luminescence; zero percent = DMSO vehicle wells; activation, % at 2 µM; actives 1% (n = 190,000);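 active means activation above a set limit, based on mean plus 3 SD of controls, cut at about 140% in these data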
STAT1 act: activators of IFN-gamma induced STAT1 signaling; activation (% of control), % at 5.5 µM; AID 932; actives 2.6% (n = 200,000); NIH 3T3 STAT1-luciferase reporter, luminescence; 100% = IFN-gamma alone, no compound;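 active means activation above the screen-wide mean activation plus 3 SD, cut at about 130% in these data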;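 further: raw ratio to IFN-gamma control signal so 100% means no change and 0% no light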
An asterisk follows results filed as active. An excerpt weighted towards active compounds, which were near 4.1% of everything screened.

What do the screens show for `O=[N+]([O-])c1cc(S(=O)(=O)c2ccc(O)c([N+](=O)[O-])c2)ccc1O`?
FLuc stim CS: 1.1; NF-kB expr up: 0.94; FLuc inhib CS: -7.6; APP 5'UTR act: 10.3; STAT1 act: 100.1

What do the screens show for `O=C(/C=C/c1ccccc1)c1c(O)n(CCc2ccccc2)c(=O)[nH]c1=O`?
FLuc stim CS: 0.8; NF-kB expr up: 1.54; FLuc inhib CS: 16.0; APP 5'UTR act: 6.5; STAT1 act: 99.2

Results for CC1CCCN(CC(=O)c2ccc(Cl)c(Cl)c2)C1 (centres undefined) ?
FLuc stim CS: 1; NF-kB expr up: 0.95; FLuc inhib CS: -4.3; APP 5'UTR act: -33.1; STAT1 act: 105.1

Results for COc1cc(/C=C/C(=O)c2c(O)n(CCc3ccccc3)c(=O)[nH]c2=O)ccc1O ?
FLuc stim CS: 0.4; NF-kB expr up: 2.79; FLuc inhib CS: 55.5*; APP 5'UTR act: 3.5; STAT1 act: 95.7

What do the screens show for `COc1ccc(CCNC2CCCCC2)cc1OC`?
FLuc stim CS: 1; NF-kB expr up: 0.98; FLuc inhib CS: -4.0; APP 5'UTR act: -7.2; STAT1 act: 96.3

Results for Cc1nc(Cl)sc1C(=O)Nc1ccc2ccccc2c1 ?
FLuc stim CS: 0.8; NF-kB expr up: 5.48*; FLuc inhib CS: 15.8; APP 5'UTR act: 94.0; STAT1 act: 134.2*

Results for CCN1CCN(c2nc3ccccc3s2)CC1 ?
FLuc stim CS: 0.7; NF-kB expr up: 4.69*; FLuc inhib CS: 30.1; APP 5'UTR act: 60.7; STAT1 act: 128.0

Results for Cc1cc(C(=O)CS(=O)(=O)c2ccc(F)cc2)cc(C)c1OC(=O)N(C)C ?
FLuc stim CS: 0.4; NF-kB expr up: 1.89; FLuc inhib CS: 62.6*; APP 5'UTR act: 62.1; STAT1 act: 124.6

How did CN(C)C(=O)Oc1ccc(-c2cn3cc(Cl)ccc3n2)cc1 do in these assays?
FLuc stim CS: 0.1; NF-kB expr up: 6.84*; FLuc inhib CS: 86.4*; APP 5'UTR act: 166.8*; STAT1 act: 141.4*

How did CN(C)C(=O)Oc1ccc(-c2cn3cc(C(F)(F)F)ccc3n2)cc1 do in these assays?
FLuc stim CS: 0.5; NF-kB expr up: 2.21; FLuc inhib CS: 53.9*; APP 5'UTR act: 30.6; STAT1 act: 138.2*

Results for COc1ccccc1-n1c(Cc2ccccc2)nc2ccccc2c1=O ?
FLuc stim CS: 1; NF-kB expr up: 1.05; FLuc inhib CS: -4.8; APP 5'UTR act: 2.3; STAT1 act: 93.4

Results for CN(C)C(=O)Oc1ccc(-c2nnco2)cc1 ?
FLuc stim CS: 1.1; NF-kB expr up: 1.1; FLuc inhib CS: -5.0; STAT1 act: 110.0

Results for COc1cccc(N2C(=O)NC(=O)/C(=C/c3ccc4c(c3)Cc3ccccc3-4)C2=O)c1 ?
FLuc stim CS: 1; NF-kB expr up: 1.1; FLuc inhib CS: -4.3; APP 5'UTR act: 11.3; STAT1 act: 130.9*

How did CC(=O)NC(Cc1ccc(N(CCCl)CCCl)cc1)C(=O)NCC(=O)NCC(=O)O (centres undefined) do in these assays?
FLuc stim CS: 1; NF-kB expr up: 1.08; FLuc inhib CS: -0.1; APP 5'UTR act: -7.2; STAT1 act: 102.9

How did CN(C)C(=O)Oc1ccc([N+](=O)[O-])cc1 do in these assays?
FLuc stim CS: 1; NF-kB expr up: 1.46; FLuc inhib CS: -0.3; APP 5'UTR act: 13.3; STAT1 act: 98.8

How did Cc1ccsc1C(=O)C1CCCN(Cc2cnc(N3CCCC3)s2)C1 (centres undefined) do in these assays?
FLuc stim CS: 1; NF-kB expr up: 1.04; FLuc inhib CS: -3.4; APP 5'UTR act: 4.0; STAT1 act: 94.1

Results for Cc1nn(Cc2ccccc2)c(Cl)c1C(=O)OCC(=O)N1CCCC1 ?
FLuc stim CS: 1; NF-kB expr up: 1.07; FLuc inhib CS: -1.4; APP 5'UTR act: 13.4; STAT1 act: 103.7

How did CN(C)C(=O)Oc1cccc(-c2cn3cc(Cl)ccc3n2)c1 do in these assays?
FLuc stim CS: 0.3; NF-kB expr up: 1.13; FLuc inhib CS: 74.7*; APP 5'UTR act: 45.7; STAT1 act: 121.6

What do the screens show for `COc1ccc(-c2nc3ccccc3c(=O)o2)cc1`?
FLuc stim CS: 0.5; NF-kB expr up: 2.19; FLuc inhib CS: 54.9*; APP 5'UTR act: 18.6; STAT1 act: 107.1

What do the screens show for `O=C1NC(=S)N(Cc2ccco2)C(=O)/C1=C\c1cccs1`?
FLuc stim CS: 1; NF-kB expr up: 0.96; FLuc inhib CS: 4.1; APP 5'UTR act: 10.1; STAT1 act: 103.0

What do the screens show for `CC(=O)Nc1ccccc1C(=O)OCC(=O)c1ccccc1Cl`?
FLuc stim CS: 0.7; NF-kB expr up: 1.78; FLuc inhib CS: 25.4; APP 5'UTR act: 46.6; STAT1 act: 120.2

Results for CCOC(=O)c1c(-n2c(C)cc(C=C3C(=O)NC(=S)NC3=O)c2C)sc2c1CCCC2 ?
FLuc stim CS: 1; NF-kB expr up: 5.57*; FLuc inhib CS: -4.8; APP 5'UTR act: -0.1; STAT1 act: 94.5

Results for CC(=O)Nc1ccccc1C(=O)OCc1ccccc1F ?
FLuc stim CS: 1.1; NF-kB expr up: 0.99; FLuc inhib CS: -9.1; APP 5'UTR act: 2.8; STAT1 act: 145.2*

What do the screens show for `O=P(NCc1ccccc1)(Oc1ccccc1)Oc1ccccc1`?
FLuc stim CS: 1; NF-kB expr up: 0.8; FLuc inhib CS: -2.9; APP 5'UTR act: 18.6; STAT1 act: 103.5

How did COC(=O)C(O)(c1ccc(NC(=O)NC2CCCCC2)cc1)C(F)(F)F (centres undefined) do in these assays?
FLuc stim CS: 0.8; NF-kB expr up: 1.16; FLuc inhib CS: 18.7; APP 5'UTR act: 35.5; STAT1 act: 144.5*

Results for CC1CCN(CC(=O)c2ccc3c(c2)OCCO3)CC1 ?
FLuc stim CS: 0.9; NF-kB expr up: 1.1; FLuc inhib CS: 8.5; APP 5'UTR act: 146.4*; STAT1 act: 138.8*

How did CC1(C)CN=C(Nc2nc3ccccc3s2)S1 do in these assays?
FLuc stim CS: 0.7; NF-kB expr up: 4.73*; FLuc inhib CS: 34.4; APP 5'UTR act: 125.8; STAT1 act: 135.9*

How did COC(=O)C(O)(c1ccc(NC(=S)NC(=O)c2ccc(Cl)cc2Cl)cc1)C(F)(F)F (centres undefined) do in these assays?
FLuc stim CS: 1.1; NF-kB expr up: 1.35; FLuc inhib CS: -7.6; APP 5'UTR act: 14.6; STAT1 act: 102.0

What do the screens show for `CCOC(=O)C1CCCN(c2ccc([N+](=O)[O-])c3nonc23)C1` (centres undefined)?
FLuc stim CS: 1; NF-kB expr up: 1; FLuc inhib CS: 0.9; APP 5'UTR act: 5.7; STAT1 act: 94.2

Results for CCCCCCOc1ccc(CN2CCN(CC)CC2)cc1 ?
FLuc stim CS: 0.9; NF-kB expr up: 1.13; FLuc inhib CS: 14.0; APP 5'UTR act: 144.8*; STAT1 act: 104.8

Compound activity from PubChem BioAssay.
